How the values were obtained:
MCF7 [1] = assay: Cytotoxicity against human […] cells at exponential phase of growth after 48 hrs by MTT assay; type: functional, cell-based; details: Homo sapiens, MCF7, 48 h; read-out: IC50
Method in brief: (§1)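 Monolayers grown in DMEM with 5% fetal calf serum and penicillin-streptomycin at 37 °C, 5% CO2. 2×10^4 cells/well in lag or log phase were exposed for 48 h to a concentration series of compounds predissolved in DMSO. MTT formazan was dissolved in DMSO and read at 550 nm. IC50 taken from the curve; three independent experiments.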

Bacillus cereus = assay: Antibacterial activity against Bacillus cereus ATCC 21772 after 24 hrs by broth dilution assay; type: functional
HEp-2 [2] = assay: Cytotoxicity against human Hep2 cells at lag phase of growth after 48 hrs by MTT assay; type: functional, cell-based; details: Homo sapiens, HEp-2, 48 h; read-out: IC50; method in brief: as §1
HeLa [3] = assay: Cytotoxicity against human HeLa cells at lag phase of growth after 48 hrs by MTT assay; type: functional, cell-based; details: Homo sapiens, HeLa, 48 h; read-out: IC50; method in brief: as §1
Escherichia coli = assay: Antibacterial activity against Escherichia coli ATCC 9637 after 24 hrs by broth dilution assay; type: functional; details: ATCC 9637, 24 h
Method in brief: (§2)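 Microdilution in nutrient broth at 37 °C, about (1-5) × 10^5 cfu/mL inoculum, compounds in DMSO (≤1% v/v, matched DMSO controls), in triplicate. Growth followed by OD550. Wells without visible growth after 24 h on a rotary shaker were subcultured in duplicate onto nutrient agar and colonies counted after overnight incubation. MIC is the lowest concentration inhibiting growth at 24 h.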

Salmonella = assay: Antibacterial activity against Salmonella CECT 4569 after 24 hrs by broth dilution assay; type: functional; details: CECT 4569, 24 h; method in brief: as §2
A549 [4] = assay: Cytotoxicity against human A549 cells at exponential phase of growth after 48 hrs by MTT assay; type: functional, cell-based; details: Homo sapiens, A549, 48 h; read-out: IC50; method in brief: as §1
HeLa [5] = assay: Cytotoxicity against human HeLa cells at exponential phase of growth after 48 hrs by MTT assay; type: functional, cell-based; details: Homo sapiens, HeLa, 48 h; read-out: IC50; method in brief: as §1
HEp-2 [6] = assay: Cytotoxicity against human Hep2 cells at exponential phase of growth after 48 hrs by MTT assay; type: functional, cell-based; details: Homo sapiens, HEp-2, 48 h; read-out: IC50; method in brief: as §1
[7] = tested on: Mycolicibacterium smegmatis; assay: Antibacterial activity against Mycobacterium smegmatis ATCC 19420 after 48 hrs by broth dilution assay; type: functional; details: ATCC 19420, 48 h
Method in brief: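 Brain heart infusion broth with 0.06% Tween 80, 37 °C on a rotary shaker, inoculum about (1-5) × 10^5 cfu/mL, DMSO ≤1% v/v with matched controls, in triplicate. OD550 monitored.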

Bacillus subtilis = assay: Antibacterial activity against Bacillus subtilis ATCC 6051 after 24 hrs by broth dilution assay; type: functional
Proteus mirabilis = assay: Antibacterial activity against Proteus mirabilis CECT 170 after 24 hrs by broth dilution assay; type: functional; details: CECT 170, 24 h; method in brief: as §2
[8] = tested on: Staphylococcus epidermidis; assay: Antibacterial activity against Staphylococcus epidermidis ATCC 14990 after 24 hrs by broth dilution assay; type: functional; method in brief: as §2
Pseudomonas aeruginosa = assay: Antibacterial activity against Pseudomonas aeruginosa AK958 after 24 hrs by broth dilution assay; type: functional; details: AK958, 24 h; method in brief: as §2
Staphylococcus aureus = assay: Antibacterial activity against Staphylococcus aureus ATCC 6538 after 24 hrs by broth dilution assay; type: functional
A549 [9] = assay: Cytotoxicity against human A549 cells at lag phase of growth after 48 hrs by MTT assay; type: functional, cell-based; details: Homo sapiens, A549, 48 h; read-out: IC50; method in brief: as §1
Vero [10] = assay: Cytotoxicity against african green monkey Vero cells at lag phase of growth after 48 hrs by MTT assay; type: cell-based, Chlorocebus sabaeus; details: Chlorocebus sabaeus, Vero, 48 h; read-out: IC50; method in brief: as §1
Enterococcus faecalis = assay: Antibacterial activity against Enterococcus faecalis ATCC 29212 after 24 hrs by broth dilution assay; type: functional; details: ATCC 29212, 24 h
Method in brief: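 Microdilution in brain heart infusion broth, shaken at 37 °C, about (1-5) × 10^5 cfu/mL start, DMSO ≤1% v/v with matched controls, in triplicate. OD550 read. Clear wells at 24 h were subcultured in duplicate onto brain heart infusion agar and counted after overnight incubation. MIC is the lowest concentration giving growth inhibition.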

MCF7 [11] = assay: Cytotoxicity against human MCF7 cells at lag phase of growth after 48 hrs by MTT assay; type: functional, cell-based; details: Homo sapiens, MCF7, 48 h; read-out: IC50; method in brief: as §1
Candida albicans = assay: Antibacterial activity against Candida albicans CECT 1039 after 24 hrs by broth dilution assay
Vero [12] = assay: Cytotoxicity against african green monkey Vero cells at exponential phase of growth after 48 hrs by MTT assay; type: cell-based, Chlorocebus sabaeus; details: Chlorocebus sabaeus, Vero, 48 h; read-out: IC50; method in brief: as §1

MIC (Escherichia coli)	MIC (Salmonella)	MIC [7]	MIC (Bacillus subtilis)	MIC (Proteus mirabilis)	MIC [8]	MIC (Pseudomonas aeruginosa)	MIC (Staphylococcus aureus)	MIC (Enterococcus faecalis)	MIC (Candida albicans)	Structure (SMILES)	IC50 (MCF7 [1])	MI50 (Bacillus cereus)	IC50 (HEp-2 [2])	IC50 (HeLa [3])	IC50 (A549 [4])	IC50 (HeLa [5])	IC50 (HEp-2 [6])	IC50 (Vero [10])	IC50 (MCF7 [11])	IC50 (Vero [12])	other results
> 40 µg/mL	> 40 µg/mL	> 40 µg/mL	>40 µg/mL	> 40 µg/mL	>40 µg/mL	> 40 µg/mL	>40 µg/mL	> 40 µg/mL	>40 µg/mL	COC(=O)C1=C2C=C(C(C)C)COC2(O)[C@H]2OC(=O)[C@@]13CCCC(C)(C)[C@H]23 (stereo partly specified)	42.6 µM	>40 µg/mL	> 60 µM	> 60 µM	39.4 µM	> 60 µM	> 60 µM	> 60 µM	> 60 µM	> 60 µM	IC50 (A549 [9]): > 60 µM
> 40 µg/mL	> 40 µg/mL	> 40 µg/mL	>40 µg/mL	> 40 µg/mL	>40 µg/mL	> 40 µg/mL	>40 µg/mL	> 40 µg/mL	>40 µg/mL	C[C@H]1COC2=C1C(=O)C1=C(C2=O)[C@@]23CCCC(C)(C)[C@@H]2C[C@@H]1OC3=O	18.4 µM	>40 µg/mL	> 58.4 µM	50.3 µM	40.4 µM	17.5 µM	39.8 µM	> 58.4 µM	33 µM	> 58.4 µM	IC50 (A549 [9]): > 58.4 µM
> 40 µg/mL	> 40 µg/mL	> 40 µg/mL	>40 µg/mL	> 40 µg/mL	>40 µg/mL	> 40 µg/mL	>40 µg/mL	> 40 µg/mL	>40 µg/mL	CC(=O)OC[C@H](C)C1=C(OC(C)=O)C(O)C2=C(C1=O)[C@@H]1C[C@H]3C(C)(C)CCC[C@]23C(=O)O1 (stereo partly specified)	> 45 µM	>40 µg/mL	> 45 µM	33.8 µM	–	40.5 µM	> 45 µM	> 45 µM	> 45 µM	> 45 µM	–

More lines, now with the values behind:

Structure (SMILES)	MIC (Escherichia coli)	MIC (Salmonella)	MIC [7]	MIC (Bacillus subtilis)	MIC (Proteus mirabilis)	MIC [8]	MIC (Pseudomonas aeruginosa)	MIC (Staphylococcus aureus)	MIC (Enterococcus faecalis)	MIC (Candida albicans)	IC50 (MCF7 [1])	MI50 (Bacillus cereus)	IC50 (HEp-2 [2])	IC50 (HeLa [3])	IC50 (A549 [4])	IC50 (HeLa [5])	IC50 (HEp-2 [6])	IC50 (Vero [10])	IC50 (MCF7 [11])	IC50 (Vero [12])	other results
C[C@H]1COc2c1cc1c(c2O)[C@@]23CCCC(C)(C)[C@@H]2C[C@@H]1OC3=O	> 40 µg/mL	> 40 µg/mL	> 40 µg/mL	>40 µg/mL	> 40 µg/mL	>40 µg/mL	> 40 µg/mL	>40 µg/mL	> 40 µg/mL	>40 µg/mL	> 60 µM	>40 µg/mL	> 60 µM	56.1 µM	51.5 µM	37.8 µM	> 60 µM	> 60 µM	> 60 µM	> 60 µM	IC50 (A549 [9]): > 60 µM
Cc1coc2c1C(=O)C1=C(C2=O)[C@@]23CCCC(C)(C)[C@@H]2C[C@@H]1OC3=O	> 40 µg/mL	> 40 µg/mL	> 40 µg/mL	>40 µg/mL	> 40 µg/mL	>40 µg/mL	> 40 µg/mL	>40 µg/mL	> 40 µg/mL	>40 µg/mL	> 58.8 µM	>40 µg/mL	–	> 58.8 µM	> 58.8 µM	> 58.8 µM	–	> 58.8 µM	> 58.8 µM	> 58.8 µM	IC50 (A549 [9]): 48.8 µM
CC(C)C1=CC2=C(C(=O)C1=O)[C@@]13CCCC(C)(C)[C@@H]1C[C@@H]2OC3=O	> 40 µg/mL	> 40 µg/mL	> 40 µg/mL	>40 µg/mL	> 40 µg/mL	>40 µg/mL	> 40 µg/mL	>40 µg/mL	> 40 µg/mL	>40 µg/mL	–	>40 µg/mL	> 60 µM	> 60 µM	–	40.2 µM	> 60 µM	–	–	–	–
